Data set [1] concerns Mus musculus. The experiment in a line: Toxicity in C57BL/6 mouse assessed as change in body weight at 2 mg/kg, ip administered daily for 9 days measured during compound dosing. The data set is classed as organism-based. As to conditions: in vivo, 216 h. Summed up:
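Female C57BL/6 mice, n=5/group, given 2 mg/kg ip daily in 5% DMSO vehicle, with a vehicle control group. Body weights recorded on set days over a 9-day study.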

The test system of data set [2] is B16-F10. The data set is described as follows: Antitumor activity against mouse B16F10 cells implanted in C57BL/6 mouse assessed as reduction in lung metastasis at 2 mg/kg, ip administered daily for 1 to 14 days by microscopic method. The data set is classed as functional, organism-based. Summed up:
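Female C57BL/6 mice, 6–8 weeks old, injected via tail vein with 2x10^5 B16F10 cells on day 0. Dosing 2 mg/kg ip daily on days 1–14, in 5% DMSO vehicle, with a vehicle control group. Total black lung nodules counted under microscopy on day 14, n=11/group.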

The species entered for data set [3] is Homo sapiens. The data set is described as follows: Inhibition of topoisomerase 2 (unknown origin) assessed as DNA intercalation at 10 uM using supercoiled pHOT-1 DNA as substrate measured after 30 mins by agarose gel electrophoresis. The gist of the method: (§1)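 Topoisomerase II drug screening kit. Supercoiled pHOT-1 plasmid incubated with topoisomerase II enzyme plus compound at 37 °C for 30 min, with 100 μM etoposide as positive control. Stopped with 10% SDS, then proteinase K for 15 min at 37 °C. Run on 1% agarose gel, stained with EtBr and viewed under UV.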

Data set [4] in a line: Cytotoxicity against mouse B16F10 cells measured after 2 days by MTS assay. As to conditions: B16-F10, 48 h. In general terms: Tetrazolium assays rely on reduction of a dye to a coloured formazan, in cell work by metabolically active cells.
The species entered for data set [5] is Homo sapiens. The data set is described as follows: Inhibition of topoisomerase 2 (unknown origin) assessed as DNA intercalation at 100 uM using supercoiled pHOT-1 DNA as substrate measured after 30 mins by agarose gel electrophoresis. Summed up:
as §1

The source made the active and inactive calls. The rule behind the calls is not given here.

The values that follow come from ChEMBL document CHEMBL3872262, “Synthesis of novel C4-benzazole naphthalimide derivatives with potent anti-tumor properties against murine melanoma” (Bioorg Med Chem, 2017).

As a reminder, the IC50 is the midpoint of a concentration-inhibition curve. Low values mean inhibition by little substance, high ones a need for much substance. As to `CN(C)CCN1C(=O)c2cccc3c(-c4nc5ccccc5s4)ccc(c23)C1=O`, in data set [1], the Activity result is “Non-Toxic”. For the same molecule, in data set [2], the outcome was Active. In addition, the inhibition entry in data set [3] and in data set [5] was “Active” throughout. This molecule gave a 50% inhibitory concentration (IC50) in data set [4] of 4.5 µM.

For the molecule `CN(C)CCN1C(=O)c2cccc3cc(N)cc(c23)C1=O` [AMONAFIDE], in data set [4], it took 6.7 µM to reach half-maximal inhibition (IC50).

On to `CN(C)CCN1C(=O)c2cccc3c(-c4nc5ccccc5o4)ccc(c23)C1=O`, for which the Activity result in data set [1] was “Non-Toxic”. In addition, the outcome in data set [2] was Active. Moreover, the inhibition entry in data set [3] was “Active”. In data set [4], this molecule displayed an IC50 of 7.8 µM.
